Test results from ChEMBL document CHEMBL2331439 (J Med Chem, 2013).

Legend:
[1] = biological target: RAC-alpha serine/threonine-protein kinase (Homo sapiens, UniProt P31749); experiment: Inhibition of recombinant AKT1 (unknown origin) by FRET-based Z'-LYTE assay
[2] = biological target: Casein kinase I isoform gamma-2 (Homo sapiens) (UniProt P78368); experiment: Inhibition of recombinant CSNK1G2 (unknown origin) at 5 uM by FRET-based Z'-LYTE assay
Summary of the method: (§1)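 Single-point panel screen at 5 μM in duplicate. ATP is at the apparent Km of each kinase, and the Z'-LYTE FRET peptide substrate is used. Each point has two control wells: a protease control for interference with development and a fluorescence control for interference with the FRET read-out. Values above 100% are treated as maximal inhibition and values below 0% as none.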

[3] = biological target: Mitogen-activated protein kinase kinase kinase kinase 4 (Homo sapiens) (UniProt O95819); experiment: Inhibition of recombinant MAP4K4 (unknown origin) at 5 uM by FRET-based Z'-LYTE assay; summary of the method: as §1
[4] = biological target: Serine/threonine-protein kinase Chk1 (Homo sapiens) (UniProt O14757); experiment: Inhibition of recombinant CHEK1 (unknown origin) at 5 uM by FRET-based Z'-LYTE assay; summary of the method: as §1
[5] = biological target: T1, Ribosomal protein S6 kinase beta-1 (Homo sapiens, UniProt P23443); experiment: Inhibition of recombinant RPS6KB1 (unknown origin) at 5 uM by FRET-based Z'-LYTE assay
Summary of the method: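 Z'-LYTE FRET peptide (coumarin/fluorescein) phosphorylation was followed by protease development. Wells included a protease control for interference with development and a fluorescence control for interference with the FRET read. Values above 100% or below 0% were treated as maximal or no inhibition.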

[6] = biological target: Phosphatidylinositol 4,5-bisphosphate 3-kinase catalytic subunit gamma isoform (Homo sapiens) (UniProt P48736); experiment: Inhibition of recombinant PIK3CG (unknown origin) at 5 uM after 1 hr by FRET-based adapta assay
Summary of the method: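 After inhibitor and all reaction components are added, the reaction runs for 1 h. ADP formed by the kinase displaces an antibody-tracer complex, so reduced ADP gives a high TR-FRET signal. Inhibition is calculated against a control.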

[7] = biological target: Fibroblast growth factor receptor 1 (Homo sapiens) (UniProt P11362); experiment: Inhibition of recombinant FGFR1 (unknown origin) at 5 uM by FRET-based Z'-LYTE assay; summary of the method: as §1
[8] = biological target: Serine/threonine-protein kinase PAK 4 (Homo sapiens) (UniProt O96013); experiment: Inhibition of recombinant PAK4 (unknown origin) at 5 uM by FRET-based Z'-LYTE assay; summary of the method: as §1
[9] = biological target: Glycogen synthase kinase-3 beta (Homo sapiens) (UniProt P49841); experiment: Inhibition of recombinant GSK3B (unknown origin) at 5 uM by FRET-based Z'-LYTE assay; summary of the method: as §1
[10] = biological target: Receptor-type tyrosine-protein kinase FLT3 (Homo sapiens) (UniProt P36888); experiment: Inhibition of recombinant FLT3 (unknown origin) at 5 uM by FRET-based Z'-LYTE assay; summary of the method: as §1
[11] = biological target: Serine/threonine-protein kinase PLK1 (Homo sapiens) (UniProt P53350); experiment: Inhibition of recombinant PLK1 (unknown origin) at 5 uM by FRET-based Z'-LYTE assay; summary of the method: as §1
[12] = biological target: T1, Ribosomal protein S6 kinase beta-1; experiment: Inhibition of recombinant RPS6K1 (unknown origin) by FRET-based Z'-LYTE assay

Sequence of Glycogen synthase kinase-3 beta (Homo sapiens) (P49841 whole entry, looked up): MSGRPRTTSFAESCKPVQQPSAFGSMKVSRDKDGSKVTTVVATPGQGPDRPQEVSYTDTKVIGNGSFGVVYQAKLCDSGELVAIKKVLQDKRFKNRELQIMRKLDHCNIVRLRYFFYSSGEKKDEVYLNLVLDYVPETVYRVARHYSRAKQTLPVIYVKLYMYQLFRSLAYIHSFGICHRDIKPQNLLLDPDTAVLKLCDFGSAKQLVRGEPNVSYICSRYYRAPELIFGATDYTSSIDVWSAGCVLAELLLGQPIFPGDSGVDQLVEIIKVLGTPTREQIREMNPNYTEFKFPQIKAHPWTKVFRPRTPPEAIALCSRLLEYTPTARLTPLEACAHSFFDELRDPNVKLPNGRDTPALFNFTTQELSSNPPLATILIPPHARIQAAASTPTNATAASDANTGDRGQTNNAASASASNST
Sequence of Casein kinase I isoform gamma-2 (Homo sapiens) (P78368 whole entry, looked up, canonical isoform): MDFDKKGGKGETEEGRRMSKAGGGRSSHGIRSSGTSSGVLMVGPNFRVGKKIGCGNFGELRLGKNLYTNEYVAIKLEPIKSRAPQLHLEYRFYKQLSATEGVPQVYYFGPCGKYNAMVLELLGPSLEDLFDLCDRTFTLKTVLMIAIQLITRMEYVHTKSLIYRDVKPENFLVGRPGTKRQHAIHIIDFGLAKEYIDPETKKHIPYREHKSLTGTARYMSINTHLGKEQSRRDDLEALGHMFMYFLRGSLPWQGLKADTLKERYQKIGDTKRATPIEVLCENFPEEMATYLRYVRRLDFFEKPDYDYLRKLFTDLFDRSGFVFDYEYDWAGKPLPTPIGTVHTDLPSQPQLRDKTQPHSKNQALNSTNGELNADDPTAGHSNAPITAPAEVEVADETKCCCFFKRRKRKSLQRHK
Sequence of Serine/threonine-protein kinase PLK1 (Homo sapiens) (P53350 whole entry): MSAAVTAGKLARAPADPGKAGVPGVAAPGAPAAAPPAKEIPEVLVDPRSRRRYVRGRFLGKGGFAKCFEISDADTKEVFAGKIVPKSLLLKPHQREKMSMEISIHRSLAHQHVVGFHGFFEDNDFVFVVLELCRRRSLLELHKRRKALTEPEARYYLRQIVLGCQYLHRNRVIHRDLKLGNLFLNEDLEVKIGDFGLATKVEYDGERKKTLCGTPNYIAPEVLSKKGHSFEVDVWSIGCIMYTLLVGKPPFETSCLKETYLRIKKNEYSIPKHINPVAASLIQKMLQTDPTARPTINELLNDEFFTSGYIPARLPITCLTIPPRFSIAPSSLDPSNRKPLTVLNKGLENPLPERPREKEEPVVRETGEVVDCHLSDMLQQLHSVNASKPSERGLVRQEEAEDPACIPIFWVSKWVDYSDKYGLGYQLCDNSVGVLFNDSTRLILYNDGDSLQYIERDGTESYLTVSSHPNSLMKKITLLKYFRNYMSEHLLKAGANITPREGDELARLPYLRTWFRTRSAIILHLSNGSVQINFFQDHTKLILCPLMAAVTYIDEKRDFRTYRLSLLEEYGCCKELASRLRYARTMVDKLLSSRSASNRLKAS
Sequence of Mitogen-activated protein kinase kinase kinase kinase 4 (Homo sapiens) (O95819 2-1239 limits assumed): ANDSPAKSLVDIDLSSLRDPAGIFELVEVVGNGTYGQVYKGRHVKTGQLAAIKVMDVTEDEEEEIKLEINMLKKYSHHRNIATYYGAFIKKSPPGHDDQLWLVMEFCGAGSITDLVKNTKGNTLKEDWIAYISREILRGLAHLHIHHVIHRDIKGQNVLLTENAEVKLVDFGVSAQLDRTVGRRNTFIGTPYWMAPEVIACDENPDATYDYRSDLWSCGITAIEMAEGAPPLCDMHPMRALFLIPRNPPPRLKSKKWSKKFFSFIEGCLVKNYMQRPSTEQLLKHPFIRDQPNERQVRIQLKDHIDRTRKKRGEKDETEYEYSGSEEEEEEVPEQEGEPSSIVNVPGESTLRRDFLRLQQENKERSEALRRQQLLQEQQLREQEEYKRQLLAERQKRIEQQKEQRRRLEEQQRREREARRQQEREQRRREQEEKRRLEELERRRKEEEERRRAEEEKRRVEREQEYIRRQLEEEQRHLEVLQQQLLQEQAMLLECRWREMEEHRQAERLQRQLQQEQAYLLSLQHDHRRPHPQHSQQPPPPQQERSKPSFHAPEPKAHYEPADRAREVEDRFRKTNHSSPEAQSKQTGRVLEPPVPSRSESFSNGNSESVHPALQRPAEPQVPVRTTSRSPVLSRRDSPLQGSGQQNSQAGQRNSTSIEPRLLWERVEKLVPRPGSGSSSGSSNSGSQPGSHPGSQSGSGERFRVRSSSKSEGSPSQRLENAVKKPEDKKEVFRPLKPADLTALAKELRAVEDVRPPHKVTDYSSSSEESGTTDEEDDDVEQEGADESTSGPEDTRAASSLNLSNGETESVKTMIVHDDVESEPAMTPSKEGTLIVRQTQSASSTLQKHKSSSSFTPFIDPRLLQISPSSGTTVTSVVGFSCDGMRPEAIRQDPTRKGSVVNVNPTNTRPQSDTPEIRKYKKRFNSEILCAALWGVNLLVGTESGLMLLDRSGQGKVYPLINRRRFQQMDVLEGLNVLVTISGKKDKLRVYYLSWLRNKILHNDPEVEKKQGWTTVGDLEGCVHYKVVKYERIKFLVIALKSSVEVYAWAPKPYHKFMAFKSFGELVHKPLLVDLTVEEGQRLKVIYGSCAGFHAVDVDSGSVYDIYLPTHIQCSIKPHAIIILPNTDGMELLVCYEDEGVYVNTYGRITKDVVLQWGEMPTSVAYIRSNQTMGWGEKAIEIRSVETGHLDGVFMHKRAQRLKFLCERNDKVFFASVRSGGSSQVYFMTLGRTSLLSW
Sequence of Serine/threonine-protein kinase Chk1 (Homo sapiens) (O14757 whole entry): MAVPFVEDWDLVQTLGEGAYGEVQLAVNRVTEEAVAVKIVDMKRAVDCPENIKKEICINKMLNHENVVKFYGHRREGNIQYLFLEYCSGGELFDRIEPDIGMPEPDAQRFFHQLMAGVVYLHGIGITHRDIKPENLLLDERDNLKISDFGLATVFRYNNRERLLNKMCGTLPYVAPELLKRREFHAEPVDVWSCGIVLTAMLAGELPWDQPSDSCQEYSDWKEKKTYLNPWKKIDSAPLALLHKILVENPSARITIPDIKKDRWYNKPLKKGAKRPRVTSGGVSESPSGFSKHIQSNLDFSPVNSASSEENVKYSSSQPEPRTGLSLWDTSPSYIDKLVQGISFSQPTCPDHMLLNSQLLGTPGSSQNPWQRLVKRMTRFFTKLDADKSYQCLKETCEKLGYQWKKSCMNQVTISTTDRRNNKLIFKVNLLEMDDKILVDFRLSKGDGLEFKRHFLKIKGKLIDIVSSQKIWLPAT
Sequence of Receptor-type tyrosine-protein kinase FLT3 (Homo sapiens) (P36888 whole entry): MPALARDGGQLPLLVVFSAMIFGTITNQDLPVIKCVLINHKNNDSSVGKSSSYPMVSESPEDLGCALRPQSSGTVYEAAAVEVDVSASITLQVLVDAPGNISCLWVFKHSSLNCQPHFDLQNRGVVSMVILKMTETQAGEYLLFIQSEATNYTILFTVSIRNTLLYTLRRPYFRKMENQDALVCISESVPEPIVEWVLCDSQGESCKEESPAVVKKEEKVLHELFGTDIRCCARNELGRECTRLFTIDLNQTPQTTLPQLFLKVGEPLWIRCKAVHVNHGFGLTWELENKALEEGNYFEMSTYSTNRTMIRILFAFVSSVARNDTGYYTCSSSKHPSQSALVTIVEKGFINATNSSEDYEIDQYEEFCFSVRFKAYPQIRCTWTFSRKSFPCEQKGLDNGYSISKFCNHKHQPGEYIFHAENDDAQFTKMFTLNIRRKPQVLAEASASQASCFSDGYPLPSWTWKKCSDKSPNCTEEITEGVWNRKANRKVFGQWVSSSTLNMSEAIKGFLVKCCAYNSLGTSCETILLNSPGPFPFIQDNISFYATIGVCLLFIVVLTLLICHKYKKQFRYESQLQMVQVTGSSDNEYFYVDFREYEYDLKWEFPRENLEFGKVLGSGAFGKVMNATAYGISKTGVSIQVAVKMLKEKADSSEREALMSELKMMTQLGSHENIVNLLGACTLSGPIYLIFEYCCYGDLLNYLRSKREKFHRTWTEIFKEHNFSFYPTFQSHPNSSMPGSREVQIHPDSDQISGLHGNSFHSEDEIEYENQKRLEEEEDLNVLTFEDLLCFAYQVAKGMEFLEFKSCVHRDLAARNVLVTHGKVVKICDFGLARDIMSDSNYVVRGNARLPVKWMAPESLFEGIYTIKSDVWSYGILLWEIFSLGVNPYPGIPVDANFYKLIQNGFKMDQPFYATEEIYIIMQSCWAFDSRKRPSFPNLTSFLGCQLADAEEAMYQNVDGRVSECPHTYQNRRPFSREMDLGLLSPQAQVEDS
Sequence of Fibroblast growth factor receptor 1 (Homo sapiens) (P11362 22-822 limits assumed): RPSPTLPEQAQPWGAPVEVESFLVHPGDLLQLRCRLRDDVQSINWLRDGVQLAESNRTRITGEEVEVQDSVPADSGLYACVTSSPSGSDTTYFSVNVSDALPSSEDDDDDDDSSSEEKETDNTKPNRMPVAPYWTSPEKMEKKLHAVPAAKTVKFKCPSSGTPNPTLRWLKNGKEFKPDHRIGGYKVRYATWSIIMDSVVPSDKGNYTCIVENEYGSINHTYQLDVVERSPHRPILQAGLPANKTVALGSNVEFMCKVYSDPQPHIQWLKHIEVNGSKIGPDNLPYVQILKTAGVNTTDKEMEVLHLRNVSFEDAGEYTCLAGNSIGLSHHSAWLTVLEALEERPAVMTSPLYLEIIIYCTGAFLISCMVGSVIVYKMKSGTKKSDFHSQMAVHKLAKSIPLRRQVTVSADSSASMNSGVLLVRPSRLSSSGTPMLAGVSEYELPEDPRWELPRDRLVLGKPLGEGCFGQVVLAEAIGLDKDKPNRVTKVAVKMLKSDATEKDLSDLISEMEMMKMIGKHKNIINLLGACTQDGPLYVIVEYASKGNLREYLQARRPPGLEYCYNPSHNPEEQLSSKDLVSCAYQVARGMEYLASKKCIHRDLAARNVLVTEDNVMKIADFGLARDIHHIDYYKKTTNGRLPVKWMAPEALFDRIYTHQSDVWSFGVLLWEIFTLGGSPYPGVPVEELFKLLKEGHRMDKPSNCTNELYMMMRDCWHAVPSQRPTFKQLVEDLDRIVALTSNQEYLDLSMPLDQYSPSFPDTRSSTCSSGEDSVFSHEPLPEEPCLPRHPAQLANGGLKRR

O=C1/C(=C/c2ccccn2)CNC/C1=C\c1ccccn1
IC50 [1]: 20 nM
inhibition [2]: 12%
inhibition [3]: 72%
inhibition [4]: 90%
inhibition [5]: 101%
inhibition [6]: 34%
inhibition [7]: 66%
inhibition [8]: 18%
inhibition [9]: 17%
inhibition [10]: 69%
inhibition [11]: -9%
IC50 [12]: 1400 nM
